Reference: PubChem BioAssay AID588629 (Broad Institute, 2011)
Results filed as inconclusive are left out. Calls of active or inactive are those of the source.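 Rule for the calls: active = every test run called active, with signal falling and half-effect dose at or below the top valid dose; inconclusive = test runs give conflicting calls; inactive = all test runs inactive.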

What follows are compounds tested against cAMP-dependent protein kinase catalytic subunit alpha (Homo sapiens) (UniProt P17612) (assay: PKA catalytic subunit inhibitors, dose response, biochemical, Caliper mobility shift, dry powder samples, set 2 (AID 588629)). Details: Recombinant PKA, peptide phosphorylation.
Outline: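 timing = 1 h at room temperature | material = recombinant His-tagged human PKA catalytic fragment, purified enzyme | quantity = 1.5 nM PKA | evaluation = percent peptide conversion, IC50 fitted versus compound concentration | also added = 3 µM Peptide 21, 12 µM ATP | buffer or medium = MOPS pH 7 with Mg2+ | measured by = Microfluidic electrophoresis, EDTA-stopped endpoint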
With `O=C(Nc1ccccc1-c1nc2cc(Cl)c(Cl)cc2[nH]c1=O)c1cccs1` the IC50 was 4.88 µM. `O=C(Nc1ccccc1-c1nc2ccccc2[nH]c1=O)c1cc2ccccc2s1` showed an IC50 of 6.73 µM. `COc1cc(/C=C2\SC(=NCc3ccccc3)NC2=O)ccc1O` was tested, and the IC50 was 2.9 µM. `COc1cc(/C=C2\SC(=Nc3ccccc3Cl)NC2=O)ccc1O` gave an IC50 of 3.66 µM.

Same assay, conditions: Recombinant PKA, peptide phosphorylation, at 10 µM (top of the series)
`COc1cc(/C=C2\SC(=Nc3cccc(F)c3)NC2=O)ccc1O` was tested, and the “% substrate conversion (lower = inhibition)” value was “inactive”. For `O=C(Nc1ccccc1-c1nc2ccccc2[nH]c1=O)C1CCCCC1`, the “% substrate conversion (lower = inhibition)” value was “inactive”. In the case of `COc1ccccc1N=C1NC(=O)/C(=C/c2ccc(C#N)cc2)S1`, the “% substrate conversion (lower = inhibition)” value is reported as “inactive”. In the case of `COc1ccccc1Nc1nc(O)c(/C=C2/C=c3ccccc3=N2)s1`, the “% substrate conversion (lower = inhibition)” value is reported as “inactive”. With `COc1ccccc1N=C1NC(=O)/C(=C/c2ccccc2)S1` the “% substrate conversion (lower = inhibition)” value was “inactive”. With `COc1ccccc1N=C1NC(=O)/C(=C/c2ccccc2Cl)S1` the “% substrate conversion (lower = inhibition)” value was “inactive”. For `O=C(Nc1cc(Cl)ccc1-c1nc2ccccc2[nH]c1=O)c1cccs1`, the “% substrate conversion (lower = inhibition)” value was “inactive”. For `COc1cc(/C=C2\SC(=Nc3cccnc3)NC2=O)ccc1O`, the “% substrate conversion (lower = inhibition)” value was “inactive”. For `COc1ccccc1N=C1NC(=O)/C(=C/c2ccc3c(c2)OC(F)(F)O3)S1`, the “% substrate conversion (lower = inhibition)” value was “inactive”. In the case of `COc1ccccc1N=C1NC(=O)/C(=C/c2ccccn2)S1`, the “% substrate conversion (lower = inhibition)” value is reported as “inactive”. With `COc1ccc(-n2ncc3cnc(Nc4ccc(N5CCN(C)CC5)c(OC)c4)nc32)cc1` the “% substrate conversion (lower = inhibition)” value was “inactive”. `COc1ccccc1N=C1NC(=O)/C(=C/C(C)C)S1` was tested, and the “% substrate conversion (lower = inhibition)” value was “inactive”. `COc1ccc(/C=C2\SC(=Nc3ccccc3OC)NC2=O)c(O)c1` was tested, and the “% substrate conversion (lower = inhibition)” value was “inactive”. `O=C(Nc1ccccc1-c1nc2ccccc2[nH]c1=O)c1ccncc1` was tested, and the “% substrate conversion (lower = inhibition)” value was “inactive”. In the case of `COc1ccccc1N=C1NC(=O)/C(=C/c2cnn(C)c2)S1`, the “% substrate conversion (lower = inhibition)” value is reported as “inactive”. `COc1ccccc1N=C1NC(=O)/C(=C/c2ccc(F)cc2)S1` was tested, and the “% substrate conversion (lower = inhibition)” value was “inactive”. In the case of `COc1cc(/C=C2\SC(=Nc3ccccc3OC)NC2=O)ccc1F`, the “% substrate conversion (lower = inhibition)” value is reported as “inactive”. With `O=C(Nc1ccccc1-c1nc2ccccc2[nH]c1=O)c1ccccn1` the “% substrate conversion (lower = inhibition)” value was “inactive”. In the case of `O=C(Nc1ccccc1-c1nc2ccccc2[nH]c1=O)c1cccs1`, the “% substrate conversion (lower = inhibition)” value is reported as “inactive”. For `O=C1NC(=NCc2ccccc2)S/C1=C/c1ccc(O)cc1`, the “% substrate conversion (lower = inhibition)” value was “inactive”. For `COc1ccccc1N=C1NC(=O)/C(=C/c2ccc3c(c2)OCCO3)S1`, the “% substrate conversion (lower = inhibition)” value was “inactive”. For `COc1ccccc1N=C1NC(=O)/C(=C/C2CCCCC2)S1`, the “% substrate conversion (lower = inhibition)” value was “inactive”. In the case of `COc1cc(/C=C2\SC(N)=NC2=O)ccc1O`, the “% substrate conversion (lower = inhibition)” value is reported as “inactive”. In the case of `COc1ccccc1N=C1NC(=O)/C(=C/c2ccc(Cl)cc2)S1`, the “% substrate conversion (lower = inhibition)” value is reported as “inactive”. `COc1ccccc1N=C1NC(=O)/C(=C/c2ccc3c(c2)OCO3)S1` was tested, and the “% substrate conversion (lower = inhibition)” value was “inactive”. `COc1ccccc1/C=C1\SC(=Nc2ccccc2OC)NC1=O` was tested, and the “% substrate conversion (lower = inhibition)” value was “inactive”. With `COc1ccccc1N=C1NC(=O)/C(=C/c2cccc(Cl)c2)S1` the “% substrate conversion (lower = inhibition)” value was “inactive”. For `COc1ccccc1N=C1NC(=O)/C(=C/c2ccccc2F)S1`, the “% substrate conversion (lower = inhibition)” value was “inactive”. With `COc1cc(/C=C2/SC(=Nc3ccc(O)cc3)NC2=O)ccc1O` the “% substrate conversion (lower = inhibition)” value was “inactive”. In the case of `COc1cc(/C=C2\SC(=NC(C)C)NC2=O)ccc1O`, the “% substrate conversion (lower = inhibition)” value is reported as “inactive”. With `O=C(Nc1ccc(Cl)cc1-c1nc2ccccc2[nH]c1=O)c1cccs1` the “% substrate conversion (lower = inhibition)” value was “inactive”. In the case of `COc1ccccc1N=C1NC(=O)/C(=C/c2ccc(Cl)c(Cl)c2)S1`, the “% substrate conversion (lower = inhibition)” value is reported as “inactive”. With `Nc1ccccc1-c1nc2ccccc2[nH]c1=O` the “% substrate conversion (lower = inhibition)” value was “inactive”. `COc1ccc(C(=O)Nc2ccccc2-c2nc3ccccc3[nH]c2=O)cc1` was tested, and the “% substrate conversion (lower = inhibition)” value was “inactive”. `COc1ccccc1N=C1NC(=O)CS1` was tested, and the “% substrate conversion (lower = inhibition)” value was “inactive”. `COc1ccccc1N=C1NC(=O)/C(=C/c2ccc(OC)c(OC)c2)S1` was tested, and the “% substrate conversion (lower = inhibition)” value was “inactive”. `COc1ccccc1N=C1NC(=O)/C(=C/c2ccc(-c3cccnc3)cc2)S1` was tested, and the “% substrate conversion (lower = inhibition)” value was “inactive”. In the case of `COc1cc(/C=C2\SC(=Nc3ccccc3OC)NC2=O)ccc1O`, the “% substrate conversion (lower = inhibition)” value is reported as “inactive”. In the case of `COc1cc(/C=C2\SC(=Nc3ccc(F)cc3)NC2=O)ccc1O`, the “% substrate conversion (lower = inhibition)” value is reported as “inactive”. For `COc1ccccc1N=C1NC(=O)/C(=C/c2nc(C)cs2)S1`, the “% substrate conversion (lower = inhibition)” value was “inactive”. `O=C(Nc1ccc(OC(F)(F)F)cc1-c1nc2ccccc2[nH]c1=O)c1cccs1` was tested, and the “% substrate conversion (lower = inhibition)” value was “inactive”. In the case of `O=c1[nH]c2ccccc2nc1-c1ccccc1NCc1cccs1`, the “% substrate conversion (lower = inhibition)” value is reported as “inactive”. With `CC(C)c1ccc(NC(=O)c2cccs2)c(-c2nc3ccccc3[nH]c2=O)c1` the “% substrate conversion (lower = inhibition)” value was “inactive”. For `COc1cc(/C=C2\SC(=NC(C)(C)C)NC2=O)ccc1O`, the “% substrate conversion (lower = inhibition)” value was “inactive”. `O=C(Nc1ccccc1-c1nc2ccccc2[nH]c1=O)c1ccc(F)cc1` was tested, and the “% substrate conversion (lower = inhibition)” value was “inactive”. `COc1ccccc1N=C1NC(=O)/C(=C/c2cccn2C)S1` was tested, and the “% substrate conversion (lower = inhibition)” value was “inactive”. With `COc1cc(/C=C2\SC(=Nc3ccc(Cl)cc3)NC2=O)ccc1O` the “% substrate conversion (lower = inhibition)” value was “inactive”. With `COc1ccccc1N=C1NC(=O)/C(=C/c2ccc(OC(F)(F)F)cc2)S1` the “% substrate conversion (lower = inhibition)” value was “inactive”. In the case of `COc1ccccc1Nc1nc(O)c(/C=c2/ccc3c(c2)C=CN=3)s1`, the “% substrate conversion (lower = inhibition)” value is reported as “inactive”. For `COc1ccccc1N=C1NC(=O)/C(=C/c2cccnc2)S1`, the “% substrate conversion (lower = inhibition)” value was “inactive”. `COc1ccccc1N=C1NC(=O)/C(=C/c2ccc(O)cc2)S1` was tested, and the “% substrate conversion (lower = inhibition)” value was “inactive”. `COc1ccccc1N=C1NC(=O)/C(=C/c2cc(C)on2)S1` was tested, and the “% substrate conversion (lower = inhibition)” value was “inactive”. `O=C(Nc1ccc(F)cc1-c1nc2ccccc2[nH]c1=O)c1cccs1` was tested, and the “% substrate conversion (lower = inhibition)” value was “inactive”. In the case of `O=C(Nc1ccccc1-c1nc2ccccc2[nH]c1=O)c1cccc(F)c1`, the “% substrate conversion (lower = inhibition)” value is reported as “inactive”. `O=C(Nc1ccccc1-c1nc2cc(F)c(F)cc2[nH]c1=O)c1cccs1` was tested, and the “% substrate conversion (lower = inhibition)” value was “inactive”. `COc1ccccc1N=C1NC(=O)/C(=C/c2ccc(C(C)C)cc2)S1` was tested, and the “% substrate conversion (lower = inhibition)” value was “inactive”. For `COc1ccc(/C=C2\SC(=Nc3ccccc3OC)NC2=O)cc1`, the “% substrate conversion (lower = inhibition)” value was “inactive”. With `COc1cc(/C=C2\SC(=Nc3ccccc3F)NC2=O)ccc1O` the “% substrate conversion (lower = inhibition)” value was “inactive”. `COc1cccc(/C=C2\SC(=Nc3ccccc3OC)NC2=O)c1` was tested, and the “% substrate conversion (lower = inhibition)” value was “inactive”. `COc1ccccc1N=C1NC(=O)/C(=C/c2cccc(F)c2)S1` was tested, and the “% substrate conversion (lower = inhibition)” value was “inactive”. `COc1ccc(N=C2NC(=O)/C(=C/c3ccc(O)c(OC)c3)S2)cc1` was tested, and the “% substrate conversion (lower = inhibition)” value was “inactive”. For `COc1ccccc1N=C1NC(=O)/C(=C/c2ccc(C)cc2)S1`, the “% substrate conversion (lower = inhibition)” value was “inactive”. With `COc1ccccc1N=C1NC(=O)/C(=C/c2ccncc2)S1` the “% substrate conversion (lower = inhibition)” value was “inactive”. For `COc1ccccc1N=C1NC(=O)/C(=C/c2cc(Cl)cc(Cl)c2O)S1`, the “% substrate conversion (lower = inhibition)” value was “inactive”. For `COc1cc(/C=C2\SC(=Nc3ccncc3)NC2=O)ccc1O`, the “% substrate conversion (lower = inhibition)” value was “inactive”. For `O=C(Nc1cc(F)ccc1-c1nc2ccccc2[nH]c1=O)c1cccs1`, the “% substrate conversion (lower = inhibition)” value was “inactive”. For `COc1ccccc1N=C1NC(=O)/C(=C/c2ccc(F)c(F)c2)S1`, the “% substrate conversion (lower = inhibition)” value was “inactive”. For `O=C(Nc1ccccc1-c1nc2ccccc2[nH]c1=O)c1cccnc1`, the “% substrate conversion (lower = inhibition)” value was “inactive”.
